ERAP1 inh = inhibitors of human ERAP1 aminopeptidase; inhibition, % at 10.7 µM; 340,000 tested, 0.15% active; AID 652197; recombinant ERAP1, Leu-AMC fluorescence, 60 min; Q9NZ08;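 active = mean replicate inhibition of at least 30%, or all replicates individually reaching that 30% level; inactive = mean below 30% and not every replicate reaching it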;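 also: 0% = neutral control wells and 100% = L-leucinethiol positive control wells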
E-selectin induc = E-selectin induction on HUVECs; P16581; AID 686992; HUVEC E-selectin immunofluorescence imaging; normalized: neutral wells 0, TNF-alpha wells 100; activation, % at 7.58 µM; 260,000 tested, 0.37% active;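 active = mean E-selectin-positive cell signal at least 10% of the positive control, reached in at least 60% of replicates, without over 20% cell loss; inconclusive = no rule given, readout overlaps actives, possibly toxicity-flagged; inactive = the rest, including those meeting only one limit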
Target sequence (P16581 whole entry, looked up): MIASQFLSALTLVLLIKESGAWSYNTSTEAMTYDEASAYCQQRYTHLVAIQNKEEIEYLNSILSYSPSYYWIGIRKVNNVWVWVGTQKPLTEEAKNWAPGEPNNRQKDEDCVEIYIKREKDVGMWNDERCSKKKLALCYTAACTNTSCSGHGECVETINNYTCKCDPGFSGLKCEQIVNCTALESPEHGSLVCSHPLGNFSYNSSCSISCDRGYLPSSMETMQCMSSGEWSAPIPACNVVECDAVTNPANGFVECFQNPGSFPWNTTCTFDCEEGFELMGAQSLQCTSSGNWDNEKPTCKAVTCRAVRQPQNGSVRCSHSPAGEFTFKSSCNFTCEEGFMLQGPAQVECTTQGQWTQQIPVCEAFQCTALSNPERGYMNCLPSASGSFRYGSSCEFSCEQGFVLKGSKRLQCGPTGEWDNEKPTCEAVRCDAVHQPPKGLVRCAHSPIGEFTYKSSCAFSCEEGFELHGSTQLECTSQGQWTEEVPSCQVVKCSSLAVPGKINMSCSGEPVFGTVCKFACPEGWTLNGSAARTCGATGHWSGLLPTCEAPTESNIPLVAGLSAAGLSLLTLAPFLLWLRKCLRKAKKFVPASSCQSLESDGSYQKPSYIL
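Test system: HUVEC; input: 3,000 HUVEC/well; measured by: immunofluorescence imaging; read-out: % PE-positive cells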
SIRT5 inh = sirtuin-5 (human) deacylase inhibition; 330,000 tested, 1.1% active; AID 652115; Q9NXA8; inhibition, % at 15 µM; Purified SirT5, succinyl-peptide AMC, trypsin-coupled fluorescence; in the data active = inhibition above about 15%; inconclusive = no clear call, values can overlap the other calls
DENV2 CPE = DENV2-induced cell death inhibition. DENV2-infected cells, cytopathic effect rescue, plate reader. 350,000 tested, 1.7% active. CPE inhibition, % at 9.99 µM; in the data active = CPE inhibition above about 20%, passing the limit was not always enough; inconclusive = no clear call, values can overlap the other calls; tested in BHK-21 cells;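 also: 0% = median of neutral control wells and 100% = median of positive control wells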
PglD DTNB = blocks C. jejuni PglD acetyltransferase activity; purified PglD enzyme, DTNB colorimetric CoA detection; inhibition, % at 12.5 µM; 360,000 tested, 0.098% active; AID 602405; in the data active = inhibition above about 16%, passing the limit was not always enough; inconclusive = no clear call, values can overlap the other calls
* = called active by the depositor; u = inconclusive; x = no result shown; ! = not active in a repeat. The list is not random: actives were taken first. Their share in the collection is about 2.5%.

SMILES | ERAP1 inh | E-selectin induc | SIRT5 inh | DENV2 CPE | PglD DTNB
Cc1c(C(=O)NCc2ccc3c(c2)OCO3)sc(=O)n1Cc1ccc(S(=O)(=O)N(C)C)cc1 | x | x | x | -8.9 | -2.6
Cc1cc(C)cc(OCC(=O)N(Cc2cccs2)C2CCS(=O)(=O)C2)c1 (stereo unspecified) | x | x | x | x | -3.6
COc1ccc(-c2ccc(SCC(=O)c3cccs3)nn2)cc1 | 1.6 | x | -1.5 | 6.2 | x
CCNc1ccc(C(=O)Nc2ccc3nc(C)sc3c2)cc1[N+](=O)[O-] | 0.7 | x | 0.1 | 33.4* | 2.5
COc1ccccc1C(=O)NC(CCSC)C(=O)NNC(=O)C(C)Oc1ccccc1F (stereo unspecified) | -4.9 | -0.4 | -1.1 | -2.5 | -0.8
Nn1c(C2CCC2)nc2cc(Cl)ccc2c1=O | -1.6 | x | 18.4* | 2.9 | -3.5
Cn1cnc(S(=O)(=O)N[C@H]2CC[C@H](CC(=O)N3CCN(c4ccccc4)CC3)O[C@@H]2CO)c1 | -0.3 | -0.4 | 1.1 | 0.1 | -5.1
CCOc1cccc(OCCn2cnc3ccccc3c2=O)c1 | -2.3 | x | -1.2 | -13.8 | -11.4
CCNC(=O)c1cc2c(c(-c3cccc(-c4cc5ccccc5o4)c3)n1)[C@H](CCO)N(C(=O)NC(C)C)C2 | x | -4.0 | -0.6 | 3.4 | x
C[C@H](NC(=O)OCc1ccccc1)C(=O)NNC(=O)[C@H](Cc1ccccc1)NC(=O)OC(C)(C)C | 5.1 | x | -1.7 | 3.5 | 1.7
COc1ccc([Si](C)(C)[C@H]2[C@H](CCO)O[C@@]3(C(=O)N(Cc4ccccc4)c4ccc(NC(C)=O)cc43)[C@@H]2C)cc1 | -1.1 | x | 3.4 | 19.0 | -7.7
Cc1ccc(C)c(OCC(=O)N(Cc2nnc(-c3ccccc3Cl)o2)C2CC2)c1 | 0.2 | x | -2.5 | u | 5.3
Cc1ccc(CN2C(=O)C[C@@H](NC(=O)OCC3c4ccccc4-c4ccccc43)C/C=C\C2c2ccc(C)cc2)cc1 (stereo partly specified) | x | -5.8 | -2.3 | 1.1 | 4.6
C[C@@H](NC(=O)C[C@@H]1C[C@H]2c3cc(NC(=O)NC4CCCC4)ccc3O[C@H]2[C@H](CO)O1)c1ccccc1 | -2.8 | 0.2 | -2.3 | 2.1 | 3.7
O=C1[C@@H](Oc2ccccc2)[C@@H](c2ccncc2)N1c1ccccc1 | -3.3 | x | -0.1 | 47.3* | 1.2
CN1C(=O)c2cc(NC(=O)c3ccc4c(c3)OCO4)ccc2OC[C@H]2O[C@@H](CC(=O)O)CC[C@@H]21 | -0.8 | 0.3 | -0.9 | 39.9* | -2.6
CCNC(=O)c1cc2c(c(-c3cccc(-c4cncnc4)c3)n1)[C@@H](CCO)N(C(C)=O)C2 | 1.0 | 0.1 | 0.5 | 39.7*! | -1.3
Cc1noc(C)c1NC(=O)Nc1cccc2c1O[C@H](CN(C)Cc1ccc(C(=O)Nc3ccccc3N)cc1)[C@H](C)CN([C@@H](C)CO)C2=O | 2.5 | -0.2 | -1.1 | -7.2 | x
C#CC1(NC(=O)NC(C)C)CCCCC1 | 1.0 | 0.1 | 94.1* | -2.1 | x
C[C@H]1CN([C@@H](C)CO)S(=O)(=O)c2ccc(Br)cc2O[C@H]1CN(C)Cc1ccc(F)cc1 | -0.1 | 0.0 | -6.0 | 40.7*! | -1.2
C[C@H](CO)N1C[C@H](C)[C@@H](CN(C)S(=O)(=O)c2ccc(F)cc2)OCc2ccccc2-c2c(n(C)c3ccccc23)C1=O | -0.3 | 0.1 | -3.4 | -5.6 | 3.5
COC(=O)[C@]12CCCCC=C1N(CCC1=CCCCC1)C(=O)[C@H](CC(=O)NCc1ccc(OC)c(OC)c1)C2 | 1.4 | -0.1 | -1.5 | 3.8 | x
O=C1c2ccccc2NC(c2ccc(-c3ccccc3F)o2)N1O (stereo unspecified) | -1.5 | -0.1 | 4.8 | 25.0* | -1.5
COC(=O)[C@@H](Cc1ccccc1)NC(=O)/C=C/[C@H]1O[C@@H](n2cnc3c(NC(=O)c4ccccc4)ncnc32)[C@H](O)[C@@H]1O | 0.7 | -0.4 | 30.8* | 4.8 | -0.6
O=C(CNC(=O)OCc1ccccc1)NCC(=O)NC(Cc1c[nH]c2ccccc12)C(=O)O (stereo unspecified) | -1.2 | -0.1 | x | 6.9 | -3.4
SMILES | ERAP1 inh | E-selectin induc | SIRT5 inh | DENV2 CPE | PglD DTNB
COc1ccccc1CSc1nc2c(c(=O)n(C)c(=O)n2C)n1C | -1.4 | 48.4* | -3.6 | -6.0 | -1.4
O=C(O)c1ccc(S(=O)(=O)N2CCC3(CC2)CC(=O)c2ccccc2O3)cc1 | -6.8 | 0.1 | -11.7 | -2.0 | 2.1
Cc1ccc(CNc2nc(NC(C)C)nc3ccsc23)c(C)c1 | 1.2 | -0.3 | 20.8* | -8.7 | -2.2
O=C(CCCN1C(=O)c2ccccc2C1=O)Nc1nc2ccccc2[nH]1 | 0.5 | x | -3.1 | 17.6 | -3.0
O=S(=O)(c1ccccc1F)N1[C@@H]2CNC[C@H]1C2c1ccc(/C=C/c2ccccc2)cc1 (stereo partly specified) | 0.5 | -0.1 | 0.3 | u | x
CNc1ccccc1C(C)(C)c1cc(-c2cccc(OC)c2)no1 | -0.3 | 46.3* | 8.2 | 4.7 | x
Cc1ccccc1OCC(O)Cn1c(Br)nc2c1c(=O)n(C)c(=O)n2C (stereo unspecified) | 10.2 | 51.0* | -2.1 | 3.3 | 1.0
COC(=O)C[C@@H]1CC[C@H]2[C@H](COc3ccc(NC(=O)c4cccc(Cl)c4)cc3C(=O)N2C)O1 | -1.5 | 0.1 | 3.3 | -2.2 | -3.3
CCN1C(=O)[C@H]2[C@@H](c3ccc(OC)cc3)N3C(=O)CN(CCOC)C(=O)[C@@]3(C)[C@H]2C1=O | 3.4 | -0.1 | -4.8 | 98.4* | 1.7
COc1cccc(NC(=O)COC(=O)c2c3c(nc4ccccc24)CCC(C)C3)c1 (stereo unspecified) | x | x | x | x | 0.5
CN=C1SC(C(=O)Nc2ccccc2Cl)CC(=O)N1c1ccc(OC(F)(F)Cl)cc1 (stereo unspecified) | -0.7 | -0.2 | 1.4 | -3.4 | x
C[C@H](CO)N1C[C@H](C)[C@H](CN(C)S(C)(=O)=O)Oc2c(NS(C)(=O)=O)cccc2C1=O | -0.5 | 64.0* | -0.5 | 2.5 | 2.1
N=c1oc2cc(O)ccc2cc1C(=O)Nc1ccc(F)cc1 | -65.5 | -0.3 | -51.3 | 5.3 | -3.6
C[C@@H]1CN([C@@H](C)CO)C(=O)c2cc(C#CCN(C)C)cnc2O[C@H]1CN(C)Cc1ccc(C(=O)O)cc1 | 1.9 | -0.3 | 0.0 | 3.7 | 2.7
COC(c1ccccc1)c1nnc(CCC(=O)N(C)C(C2CC2)C2CC2)o1 (stereo unspecified) | -1.3 | x | 15.2* | 1.0 | -6.1
COc1cccc(S(=O)(=O)N[C@@H]2C=C[C@H](CC(=O)NCc3ccc(F)cc3)O[C@@H]2CO)c1 | -5.1 | 0.2 | 10.1 | 33.3* | 0.1
COc1ccc(C#Cc2ccc3c(c2)[C@]2(C(=O)N3)[C@H](c3ccc(OCCO)cc3)N3[C@H](c4ccccc4)[C@H](c4ccccc4)OC(=O)[C@H]3[C@@H]2C(=O)N2CCc3cc(OC)c(OC)cc3C2)cc1 | -2.5 | x | 15.3* | 5.5 | -1.4
C[C@H]1CN([C@@H](C)CO)C(=O)c2cc(C#CCN(C)C)cnc2O[C@@H]1CN(C)Cc1cccc(C(=O)O)c1 | -0.4 | x | x | u | -3.9
CNC[C@@H]1Oc2ccc(NC(=O)CCC(F)(F)F)cc2C(=O)N([C@H](C)CO)C[C@H]1C | 0.9 | -0.1 | 0.3 | -1.2 | 3.6
CCS(=O)(=O)N1CCC(NC(=O)c2cc(OC)cc(OC)c2)CC1 | -0.7 | x | x | x | 4.1
O=C(Nc1ccccc1)N1C[C@@H]2[C@H](c3ccccc31)[C@@H](CO)N2Cc1ccccc1Cl | 3.8 | 0.6 | 2.0 | 36.6* | 1.2
CCOC(=O)C1(C)CCN1C(=O)c1cccc(OC)c1 (stereo unspecified) | 2.2 | 0.0 | x | 42.3* | 0.1
CC(=O)N1c2ccc(S(=O)(=O)NCC3CCC(C(=O)NC4CCC(C)CC4)CC3)cc2CC1C (stereo unspecified) | -2.9 | x | -2.9 | 1.1 | -1.8
COc1cc(NC(=O)C/C(C)=N/NC(=O)C2CCCCC2)c(OC)cc1Cl | -3.2 | 56.0* | -0.2 | u | -2.5
OCC(O)CN1CCN(c2ccccc2)CC1 (stereo unspecified) | -1.6 | 0.0 | -11.0 | 11.7 | 3.4
CC(C)C(=O)Nc1c2c(nn1-c1ccc([N+](=O)[O-])cc1)CS(=O)(=O)C2 | -1.1 | 1.1 | -0.8 | 4.7 | 1.7
Cc1ccccc1NC(=O)NC1CCCc2ccccc21 (stereo unspecified) | -4.8 | 0.2 | -4.7 | -2.2 | 5.5
